# Experimental data gathered from unrelated publications.
# Compare with care: the assays were run in different laboratories.
# Target: Vascular endothelial growth factor receptor 3 (FLT4, Homo sapiens, UniProt P35916)
Structure (SMILES),test,conditions,measurement,result
COc1ccc2[nH]c3c4[nH]c5ccc(OC)cc5c4c4c(c3c2c1)C(=O)NC4=O,"binding, competition with immobilised ligand",1 µM,remaining binding,71%
C=CC(=O)N1CCC([C@@H]2CCNc3c(C(N)=O)c(-c4ccc(Oc5ccccc5)cc4)nn32)CC1,cell-free assay,1 µM,inhibition,12%
CN1CCN(C(=O)c2ccc(NC(=O)Nc3ccc(N(C)c4ccnc(Nc5ccc(CS(C)(=O)=O)cc5)n4)cc3)cc2)CC1,"binding, competition with immobilised ligand",1 µM,remaining binding,2%
C1=C/COCc2cc(ccc2OCCN2CCCC2)Nc2nccc(n2)-c2cccc(c2)COC/1,binding,0.1 µM,remaining binding,69%
O=C1C=C(Nc2ccc(OCc3cn(Cc4ccc(Br)cc4)nn3)cc2)C(=O)c2ccccc21,"enzyme activity, inhibitor, radiometric",10 µM,inhibition,26%
CCCCC(=O)Nc1ccc(-c2ccc3ncn(CCC)c(=O)c3c2)cn1,"binding, competition with immobilised ligand",0.5 µM,remaining binding,100%
CC#CC(=O)N1CCC[C@H]1c1nc(-c2ccc(C(=O)Nc3ccccn3)cc2)c2c(N)nccn12,"enzyme activity, inhibitor",1 µM,inhibition,0%
COc1ccc2oc(-c3ccc4nc(N)oc4c3)c/c(=N\c3ccccc3NC(=O)CCN)c2c1,binding,1 µM,remaining binding,105%
